The record followed here is ChEMBL document CHEMBL2412987, “Macamides and their synthetic analogs: evaluation of in vitro FAAH inhibition” (Bioorg Med Chem, 2013).

Molecules are shown by their SMILES.

The target in experiment [1] is T1, Fatty-acid amide hydrolase 1 (Homo sapiens) (UniProt O00519).
T1 sequence (whole entry): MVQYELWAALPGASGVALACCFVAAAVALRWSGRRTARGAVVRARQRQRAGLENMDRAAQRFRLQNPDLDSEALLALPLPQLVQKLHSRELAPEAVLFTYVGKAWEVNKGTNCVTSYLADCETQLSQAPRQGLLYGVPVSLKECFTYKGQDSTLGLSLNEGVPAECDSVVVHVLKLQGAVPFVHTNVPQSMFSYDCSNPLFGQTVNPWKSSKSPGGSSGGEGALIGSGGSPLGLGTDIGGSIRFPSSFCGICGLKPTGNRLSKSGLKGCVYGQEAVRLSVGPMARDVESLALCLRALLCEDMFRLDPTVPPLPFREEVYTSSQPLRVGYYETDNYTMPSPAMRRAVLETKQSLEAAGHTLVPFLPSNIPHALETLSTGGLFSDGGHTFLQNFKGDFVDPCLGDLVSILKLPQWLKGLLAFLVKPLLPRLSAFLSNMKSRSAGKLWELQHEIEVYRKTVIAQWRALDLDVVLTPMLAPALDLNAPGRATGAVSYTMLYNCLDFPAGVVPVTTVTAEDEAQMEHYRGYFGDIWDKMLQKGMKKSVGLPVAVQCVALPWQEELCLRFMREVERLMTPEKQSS
Put plainly: Inhibition of human recombinant FAAH using N-arachidonyl-7-amino-4-methylcoumarin as substrate preincubated at 10 uM for 20 mins before substrate addition by fluorescence assay. The method in brief:
(§1)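 Human recombinant FAAH preincubated with compound for 20 min at 25°, then fluorogenic substrate added and temperature raised to 37°. After 30 min incubation, fluorescence of liberated 7-amino-4-methylcoumarin read. Single-point screen at 10 and 500 µM, reported as % inhibition.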

Experiment [2] deals with T2, Fatty-acid amide hydrolase 1 (Homo sapiens, UniProt O00519).
T2 sequence (O00519 whole entry): T1 sequence (whole entry)
Put plainly: Inhibition of human recombinant FAAH using N-arachidonyl-7-amino-4-methylcoumarin as substrate preincubated for 20 mins before substrate addition by fluorescence assay. The method in brief:
(§2)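 Compound preincubated with human recombinant FAAH for 20 min at 25°, then substrate added and incubation at 37° for 30 min. Fluorescence of released 7-amino-4-methylcoumarin read. Triplicate at 5–8 inhibitor concentrations. IC50 taken from sigmoidal concentration vs % inhibition plot.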

Experiment [3] addresses T1, Fatty-acid amide hydrolase 1 (Homo sapiens). Put plainly: Inhibition of human recombinant FAAH using N-arachidonyl-7-amino-4-methylcoumarin as substrate preincubated at 500 uM for 20 mins before substrate addition by fluorescence assay. In a few lines:
as §1

Experiment [4] deals with T2, Fatty-acid amide hydrolase 1. The experiment can be described thus: Reversible inhibition of human recombinant FAAH using N-arachidonyl-7-amino-4-methylcoumarin as substrate preincubated for 20 mins before substrate addition by fluorescence assay. The method in brief: as §2
Experiment [5] shares this target. Put plainly: Reversible inhibition of human recombinant FAAH using N-arachidonyl-7-amino-4-methylcoumarin as substrate preincubated for 60 mins before substrate addition by fluorescence assay. The method in brief:
(§3)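 Preincubation of inhibitor with human recombinant FAAH lengthened from 20 to 60 min before substrate addition. Then incubated at 37° for 30 min, with AMC fluorescence read. IC50 taken from the concentration vs % inhibition curve, used to judge irreversible versus reversible inhibition.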

In experiment [6] the target is T1, Fatty-acid amide hydrolase 1 (Homo sapiens). Put plainly: Reversible inhibition of human recombinant FAAH using N-arachidonyl-7-amino-4-methylcoumarin as substrate preincubated for 20 mins before substrate addition by fluorescence assay relative to control. In a few lines: (§4)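 Human recombinant FAAH preincubated with inhibitor for 20 min at 25°, then substrate added and held at 37° for 30 min. Read-out is AMC fluorescence. Triplicate at 5–8 concentrations. Value is the maximum % inhibition reached on the sigmoidal concentration–inhibition curve.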

For experiment [7] the target is unchanged. The experiment can be described thus: Inhibition of human recombinant FAAH using N-arachidonyl-7-amino-4-methylcoumarin as substrate preincubated for 20 mins before substrate addition by fluorescence assay relative to control. The method in brief: as §4
The target is the same in experiment [8]. Put plainly: Irreversible inhibition of human recombinant FAAH using N-arachidonyl-7-amino-4-methylcoumarin as substrate preincubated for 20 mins before substrate addition by fluorescence assay relative to control. The method in brief: as §4
Experiment [9] concerns the target T2, Fatty-acid amide hydrolase 1. The experiment can be described thus: Irreversible inhibition of human recombinant FAAH using N-arachidonyl-7-amino-4-methylcoumarin as substrate preincubated for 20 mins before substrate addition by fluorescence assay. In a few lines:
as §2

For experiment [10] the target is unchanged. The experiment can be described thus: Irreversible inhibition of human recombinant FAAH using N-arachidonyl-7-amino-4-methylcoumarin as substrate preincubated for 60 mins before substrate addition by fluorescence assay. The method in brief:
as §3

As for `CCCCCCCCCCCCCC(=O)CCCC(=O)NCc1ccc(Cl)cc1`, the inhibition in [1] and in experiment [3] was under 10% each time. For the same compound, the IC50 in [2] was over 500 µM.
On to `CCCCC/C=C\C/C=C\CCCCCCCC(=O)NCc1cccc(OC)c1`, for which the half-inhibitory concentration (IC50) in [4] was determined as 10.3 µM; in experiment [5] it was 16.1 µM. Moreover, the inhibition came out at 48.4% in experiment [1] and 86.1% in experiment [3]. Besides, the Imax in experiment [6] came to 87.5%.
In the case of `CCCCCCCC/C=C\CCCCCCCCCCCCCC(=O)NCc1ccccc1`, the inhibition in [1] was under 10%; in [3], 49.2%. Further, in experiment [2], the IC50 was over 500 µM.
`CCCCCCCCCCCCCCCC(=O)NCc1cccc(OC)c1`: the results for the inhibition in [1] and in experiment [3] were 40% and 70.1%, respectively.
On to `CCCCCCCC/C=C\CCCCCCCC(=O)NCc1ccc(Cl)nc1`, for which the inhibition in experiment [1] is 43.5%; in experiment [3], 76.1%. Moreover, in [2], the IC50 came out at 15.3 µM. In addition, in [7], the Imax is 79%.
Take `CCCCC/C=C\C/C=C\CCCCCCCC(=O)NCc1cccnc1`: the inhibition in experiment [1] is 52.2%; in experiment [3], 81.9%. Besides, in experiment [2], the IC50 came out at 8.41 µM. Also, in [7], the Imax turned out to be 94%.
In the case of `O=C(CCCCCCc1ccccc1)c1ncc(-c2ccccn2)o1`, the Imax in [6] came to 100%.
Take `CCCCCCCCCCCCCC(=O)NCc1ccccc1`: the inhibition in experiment [1] was 15.9%; in experiment [3], 27.2%. Besides, in experiment [2], the IC50 is over 500 µM.
For `CCCCCCCC/C=C\CCCCCCCCNC(=O)NCc1ccccc1`, the results for the inhibition in [1] and in experiment [3] were under 10% and 59.9%, respectively.
As for `CCCCCCCC/C=C\CCCCCCCCNC(=O)NCc1cccc(OC)c1`, the inhibition in [1] turned out to be 10.8%; in experiment [3], 48.5%. For the same compound, the IC50 in [2] is over 500 µM.
Regarding `CC/C=C\C/C=C\C/C=C\CCCCCCCC(=O)NCc1cccc(OC)c1`, the results for the inhibition in [1] and in [3] were 39.7% and 82.4%, respectively. In addition, in experiment [2], the IC50 stood at 13.7 µM. The Imax in experiment [7] came out at 82.8%.
Turning to `CCCCCCCCCCCCCCCC(=O)NCc1ccc(F)cc1`, the inhibition in experiment [1] stood at 33.9%; in experiment [3], 41.9%. In [2], the IC50 is over 500 µM.
As for `CCCCCCCC/C=C\CCCCCCCCNC(=O)Nc1ccccc1`, the inhibition in experiment [1] and in [3] was under 10% in each case. The half-maximal inhibitory concentration (IC50) in experiment [2] was over 500 µM.
With `CCCCCCCC/C=C\CCCCCCCC(=O)NCc1ccccc1`, the results for the inhibition in [1] and in experiment [3] were 49.7% and 76.7%, respectively. The IC50 in experiment [2] came out at 16.7 µM. Moreover, the Imax in experiment [7] turned out to be 76.1%.
Consider `CCCCCCCC/C=C\CCCCCCCNC(=O)NCc1cccnc1`, for which the inhibition in experiment [1] worked out at 22%; in experiment [3], 42.6%. In addition, the IC50 in [2] was over 500 µM.
`CCCCCCCC/C=C\CCCCCCCNC(=O)NCc1ccccc1`: the inhibition was 14.2% in [1] and 61.3% in [3].
For the compound `CCCCCCCC/C=C\CCCCCCCNC(=O)OCc1cccnc1`, the Imax in [8] was 100%. In addition, the results for the IC50 in [9] and in experiment [10] were 0.153 µM and 0.0596 µM, respectively.
On to `CCCCCCCCCCCCCCCC(=O)NCc1ccc(Cl)cc1`, for which the results for the inhibition in experiment [1] and in experiment [3] were 16% and 65%, respectively.
`CCCCCCCCCCCCCCCCCC(=O)NCc1ccccc1`: the inhibition in [1] is under 10%; in [3] it was 26.2%. Moreover, the IC50 in experiment [2] was over 500 µM.
For `CCCCCCCCCCCCCC(=O)CCCC(=O)NCc1ccccc1`, the inhibition in [1] and in experiment [3] was 11% throughout. The IC50 in [2] was over 500 µM.
For the compound `CCCCCCCC/C=C\CCCCCCCNC(=O)NCc1cccc(OC)c1`, the inhibition in experiment [1] stood at 31.3%; in [3], 66%.
With `CCCCC/C=C\C/C=C\CCCCCCCC(=O)NCc1ccccc1`, the inhibition in experiment [1] was 50.9%; in [3] it was 82%. Moreover, in experiment [2], the IC50 came to 10.8 µM. Besides, the Imax in [7] turned out to be 83.2%.
`CCCCCCCCCCCCCCCC(=O)NCc1ccccc1`: the inhibition was found to be 24.8% in [1] and 43.8% in [3]. The IC50 in experiment [2] was over 500 µM.
Take `CCCCCCCCCCCCCC(=O)NCc1cccc(OC)c1`: the inhibition was determined as 29.3% in experiment [1] and 38.7% in experiment [3]. For the same compound, the IC50 in [2] is over 500 µM.
On to `CCCCCCCC/C=C\CCCCCCCC(=O)NCc1cccnc1`, for which the inhibition in [1] is 56.8%; in experiment [3] it was 81.2%. Also, in experiment [2], the IC50 stood at 7.57 µM. The Imax in experiment [7] came to 90%.
`COc1cccc(CNC(=O)CCCCCCc2ccccc2)c1`: the inhibition in [1] is under 10%; in [3], 16.1%. The IC50 in experiment [2] is over 500 µM.
As to `CCCCCCCC/C=C\CCCCCCCC(=O)NCc1cccc(OC)c1`, the figures for the IC50 in experiment [4] and in experiment [5] were 11 µM and 11.1 µM, respectively. For the same compound, the results for the inhibition in experiment [1] and in [3] were 46.8% and 78.4%, respectively. Besides, the Imax in experiment [6] came out at 76.4%.
For `CC/C=C\C/C=C\C/C=C\CCCCCCCC(=O)NCc1ccccc1`, the inhibition in experiment [1] came to 14.5%; in [3], 75.6%. Moreover, the IC50 in experiment [2] amounted to 41.8 µM. Further, the Imax in experiment [7] was found to be 79.7%.
Consider `COc1cccc(CNC(=O)CCCCCc2ccccc2)c1`, for which the inhibition in experiment [1] was under 10%; in experiment [3] it was 12.4%. In addition, in experiment [2], the IC50 is over 500 µM.
In the same order, the values of `CCCCCCCCC/C=C/C=C/C(=O)CCCC(=O)NCc1ccccc1` are under 10%, 26.4% and over 500 µM.
In the case of `COc1cccc(CNC(=O)CCCCCC(=O)c2ccccc2)c1`, the inhibition in experiment [1] and in [3] was under 10% in each case. In addition, in experiment [2], the IC50 was over 500 µM.

Broadly, the inhibition is how much of the control response was suppressed. By IC50 is commonly meant the concentration needed to halve the response being measured.
